Lipid droplet: hepatic lipid droplet formation modulation; AID 1656; AML12 mouse hepatocytes, oleate lipid droplets, BODIPY imaging; inhibition, % at 6.5 µM; 0.4% of 240,000 active;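 active = lipid droplet intensity inhibited by at least 50%, with more than 500 cells counted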
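Test system: AML12 mouse liver cells; schedule: overnight exposure; technique: high-content imaging of BODIPY-stained droplets and DAPI nuclei; read-out: % inhibition of corrected integrated BODIPY droplet signal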
ANO1 activ: activates or potentiates the mouse TMEM16A chloride channel; HEK293 TMEM16A/YFP-H148Q/I152L, iodide quench fluorescence; active compounds read low; Q8BHY3; AID 623877; B-score at 10 µM; 0.3% of 340,000 active;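 active = fluorescence-ratio B-score plate-corrected deviation score at least 3 library SD below zero, with starting fluorescence score within 5 deviations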;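 also: channel opened by trigger with iodide after compound preincubation; score built on the fluorescence ratio of max minus min over baseline; more negative score means more quench and so TMEM16A activation or potentiation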
Target sequence (Q8BHY3 whole entry, looked up): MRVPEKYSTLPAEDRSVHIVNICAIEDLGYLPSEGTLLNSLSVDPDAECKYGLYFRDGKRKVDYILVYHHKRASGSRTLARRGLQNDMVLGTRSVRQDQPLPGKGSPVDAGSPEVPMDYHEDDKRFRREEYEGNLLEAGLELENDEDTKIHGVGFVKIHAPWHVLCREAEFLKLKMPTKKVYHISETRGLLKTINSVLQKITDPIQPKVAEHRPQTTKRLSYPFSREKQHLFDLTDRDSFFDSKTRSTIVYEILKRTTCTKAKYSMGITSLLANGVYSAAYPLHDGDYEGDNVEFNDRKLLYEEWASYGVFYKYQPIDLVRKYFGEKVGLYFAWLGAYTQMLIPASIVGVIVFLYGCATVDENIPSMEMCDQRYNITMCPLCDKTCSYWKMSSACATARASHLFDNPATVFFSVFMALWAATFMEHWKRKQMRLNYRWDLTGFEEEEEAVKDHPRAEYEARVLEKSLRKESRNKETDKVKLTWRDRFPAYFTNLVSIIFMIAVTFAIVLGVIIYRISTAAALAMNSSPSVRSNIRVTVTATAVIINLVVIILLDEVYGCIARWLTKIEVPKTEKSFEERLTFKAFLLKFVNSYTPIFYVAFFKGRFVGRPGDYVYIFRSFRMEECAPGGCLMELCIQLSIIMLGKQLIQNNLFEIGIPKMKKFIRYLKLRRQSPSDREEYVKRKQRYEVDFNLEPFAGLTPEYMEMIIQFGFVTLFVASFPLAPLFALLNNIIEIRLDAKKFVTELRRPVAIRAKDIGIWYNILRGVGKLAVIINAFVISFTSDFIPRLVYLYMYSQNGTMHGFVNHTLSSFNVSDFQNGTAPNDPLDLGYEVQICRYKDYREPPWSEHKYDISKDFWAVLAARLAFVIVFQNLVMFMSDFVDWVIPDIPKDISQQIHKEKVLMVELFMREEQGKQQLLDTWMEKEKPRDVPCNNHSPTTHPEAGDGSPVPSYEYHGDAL
TMEM16A inh: inhibitors of mouse TMEM16A calcium-activated chloride channel; Q8BHY3; HEK293 TMEM16A/YFP iodide influx fluorescence, ionomycin; normalized B-score (activity score, 25-100; higher = stronger inhibition) at 10 µM; 1.2% of 310,000 active;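 active = ratio plate-corrected score three or more library SD toward inhibition, starting fluorescence score within five deviations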;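 also: score derived from kinetic fluorescence span divided by baseline fluorescence per well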
UPR CHOP act: activators of apoptotic arm of unfolded protein response (CHOP); 0.34% of 330,000 active; AID 449763; activation, % at 10 µM; CHO-CHOP luciferase reporter, UPR activation, luminescence; percent of tunicamycin response over DMSO baseline;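 active = at 10 µM dose, activation of 40% or more, normalized to positive control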
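System: CHO-CHOP luciferase reporter cell line; amount: 500 cells/well; buffer or medium: F12 medium containing 10% fetal bovine serum; incubation: 6 h compound exposure at 37 °C after overnight seeding; measured by: luciferase luminescence after 10 min with Steady-Glo reagent; evaluation: % reporter activation, DMSO baseline versus tunicamycin full activation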
XBP1 UPR activ: activators of adaptive arm of unfolded protein response (XBP1); CHO-XBP1 luciferase reporter, IRE1-XBP1 UPR activation, luminescence; percent of tunicamycin response, DMSO as zero; activation, % at 20 µM; 0.33% of 330,000 active;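 active = versus positive control, 20 µM dose yields 30% or more activation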
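Material – CHO cell line with stable XBP1 luciferase reporter · Buffer or medium – F12 plus 10% FBS · Compound – single point, 20 µM final compound, 1% DMSO · Schedule – 16-18 h cell attachment at 37 °C, then 6 h compound exposure · Signal – Steady-Glo luminescence read · Benchmarks – high control tunicamycin 10 µg/mL final, low control DMSO vehicle only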
CHOP inh: inhibitors of CHOP induction in ER stress response; CHO-K1 CHOP-promoter luciferase, tunicamycin-induced, 15-18 h; inhibition, % at 10 µM; 3.8% of 220,000 active;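 active = compounds that reduced the stress-induced luciferase reporter signal by more than about 70% of percent inhibition, limit read from the data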
Numbers stand for hits. An excerpt weighted towards active compounds, which were near 4.2% of everything screened.

Screening COc1cccc(CNc2ncc(Br)cc2Br)c1O returned ANO1 activ inactive, TMEM16A inh inactive, UPR CHOP act inactive, XBP1 UPR activ inactive and CHOP inh 81.
CCCCCn1c(SCC(=O)OCC)nc2cc(C(=O)NCc3ccco3)ccc2c1=O was read as ANO1 activ inactive, TMEM16A inh inactive, UPR CHOP act inactive, XBP1 UPR activ inactive and CHOP inh 73.4.
Screening C/C(=N\NC(=O)c1nnn(-c2nonc2N)c1CN1CCc2ccccc21)c1ccccc1O returned Lipid droplet inactive, ANO1 activ inactive, TMEM16A inh inactive, UPR CHOP act inactive and XBP1 UPR activ inactive.
Screening COCCCNC(=O)c1ccc(Cn2c(=O)c3ccccc3n(Cc3cc(C)ccc3C)c2=O)cc1 returned Lipid droplet inactive, ANO1 activ inactive, TMEM16A inh inactive, UPR CHOP act inactive, XBP1 UPR activ inactive and CHOP inh inactive.
Screening CCCn1nnnc1SCC(=O)c1ccc2c(c1)OCCO2 returned Lipid droplet inactive, ANO1 activ inactive, TMEM16A inh inactive, UPR CHOP act inactive, XBP1 UPR activ inactive and CHOP inh 85.
Screening Cc1occc1C(=O)NNC(=O)Nc1ccc(F)cc1F returned Lipid droplet inactive, ANO1 activ inactive, TMEM16A inh inactive, UPR CHOP act inactive, XBP1 UPR activ inactive and CHOP inh inactive.
`Cc1ccc(N2CC(C(=O)Nc3ccc(C)c(S(=O)(=O)N(C)C)c3)CC2=O)cc1` (stereo not given) gave Lipid droplet inactive, ANO1 activ inactive, TMEM16A inh inactive, UPR CHOP act inactive, XBP1 UPR activ inactive and CHOP inh inactive.
O=C1CC(c2ccco2)Cc2nc(Nc3nc(-c4ccccc4)c4ccccc4n3)ncc21 (stereo not given) was read as ANO1 activ inactive, TMEM16A inh inactive, UPR CHOP act inactive, XBP1 UPR activ inactive and CHOP inh 93.
For CCN(C(=O)CSc1nc(-c2cccs2)nc2ccccc12)C1CCS(=O)(=O)C1 (stereo not given) the results were ANO1 activ inactive, UPR CHOP act inactive and XBP1 UPR activ inactive.
COc1ccc(-c2nc(NC(=O)C3CCN(c4nc5ccccc5o4)CC3)sc2C)cc1 was read as ANO1 activ inactive, TMEM16A inh inactive, UPR CHOP act inactive, XBP1 UPR activ inactive and CHOP inh 78.1.
C[C@H](NC(=O)c1nc[nH]c1C(=O)N1CCN(C(=O)OC(C)(C)C)CC1)c1ccccc1 was read as ANO1 activ -7.2, UPR CHOP act inactive and XBP1 UPR activ inactive.
`Cc1ccc(S(=O)(=O)N2CCOCC2)cc1NC(=O)COC(=O)Cn1c(C)csc1=O` gave ANO1 activ inactive, TMEM16A inh inactive, UPR CHOP act inactive and XBP1 UPR activ inactive.
Screening C/C(=N\NC(=O)C(C)n1nc(C)c([N+](=O)[O-])c1C)c1ccccc1O (stereo not given) returned Lipid droplet inactive, ANO1 activ inactive, TMEM16A inh inactive, UPR CHOP act inactive, XBP1 UPR activ inactive and CHOP inh inactive.
`Cc1ccc(Cl)cc1N1CCN(Cc2nc3c(c(=O)[nH]c(=O)n3C)n2Cc2ccccc2F)CC1` gave Lipid droplet inactive, ANO1 activ inactive, TMEM16A inh inactive, UPR CHOP act inactive and XBP1 UPR activ inactive.
Screening O=C(CCc1nc2ccccc2c(=O)[nH]1)N1CCN(c2ccc(F)cc2)CC1 returned Lipid droplet inactive, ANO1 activ inactive, TMEM16A inh inactive, UPR CHOP act inactive, XBP1 UPR activ inactive and CHOP inh inactive.
For CCc1ccc2oc(=O)cc(CN3CCCCC3)c2c1 the results were Lipid droplet inactive, ANO1 activ inactive, TMEM16A inh inactive, UPR CHOP act inactive and XBP1 UPR activ inactive.
`CC(C)OC(=O)CSc1ncnc2c1cnn2Cc1ccccc1` gave ANO1 activ inactive, TMEM16A inh inactive, UPR CHOP act inactive, XBP1 UPR activ inactive and CHOP inh 75.
Screening Cc1ccc(NS(=O)(=O)c2ccc(NC(=O)c3cccc(NC(=O)C(C)C)c3)cc2)cc1 returned ANO1 activ inactive, TMEM16A inh inactive, UPR CHOP act inactive, XBP1 UPR activ inactive and CHOP inh inactive.
Cc1ccccc1OCc1nc2ccccc2c(=O)n1/N=C/c1c[nH]c2ccccc12 was read as Lipid droplet inactive, ANO1 activ inactive, TMEM16A inh inactive, UPR CHOP act inactive, XBP1 UPR activ inactive and CHOP inh 88.0.
For CC(C)C[C@H](NC(=O)c1nc[nH]c1C(=O)NCC(=O)OC(C)(C)C)C(=O)OC(C)(C)C the results were Lipid droplet inactive, ANO1 activ inactive, TMEM16A inh inactive, UPR CHOP act inactive, XBP1 UPR activ inactive and CHOP inh 84.
Screening COc1cc(/C=C(\C#N)C(=O)c2ccc(O)c(O)c2)cc(I)c1O returned ANO1 activ inactive, TMEM16A inh inactive, UPR CHOP act inactive, XBP1 UPR activ inactive and CHOP inh 86.
Screening O=S(=O)(Nc1nc(-c2sccc2Cl)cs1)c1cc(Cl)ccc1Cl returned ANO1 activ inactive, TMEM16A inh 100, UPR CHOP act inactive, XBP1 UPR activ inactive and CHOP inh inactive.
For CCOC(=O)c1c(C)oc2c1c(C(c1cccnc1)N1CCN(C)CC1)c(O)c1ccccc12 (stereo not given) the results were Lipid droplet inactive.
`C[C@H]1O[C@@H](O[C@H]2CC[C@@]3(C)C(CC[C@]4(C)C3C=C[C@]35OC[C@@]6(CCC(C)(C)C[C@H]63)[C@@H](O)C[C@]54C)[C@]2(C)CO)[C@H](O)[C@@H](O[C@@H]2O[C@H](CO)[C@@H](O)[C@H](O)[C@H]2O)[C@H]1O` (stereo not given in full) gave ANO1 activ inactive, UPR CHOP act inactive and XBP1 UPR activ inactive.
`COc1cc(/C=C2/SC(=S)N(Cc3ccccc3)C2=O)ccc1O` gave Lipid droplet inactive, ANO1 activ inactive, TMEM16A inh inactive, UPR CHOP act inactive and XBP1 UPR activ inactive.
COc1cc(/C=C2\SC(=O)N(c3ccc(Cl)cc3)C2=O)cc([N+](=O)[O-])c1O was read as Lipid droplet inactive, ANO1 activ inactive and CHOP inh 105.
Screening COc1ccccc1-n1cnc2c(c1=O)c1nc3ccccc3nc1n2-c1ccc(C)c(C)c1 returned Lipid droplet inactive, ANO1 activ inactive and CHOP inh 84.1.
Screening CCCC(=O)Nc1cc(-c2nnc(OC)c3ccccc23)ccc1N1CCCCC1 returned Lipid droplet inactive, TMEM16A inh inactive, UPR CHOP act inactive, XBP1 UPR activ inactive and CHOP inh 72.

Bioassay records (PubChem)
